Reference: ChEMBL document CHEMBL2375244 (J Med Chem, 2013)
The source made the active and inactive calls. No cut-off for these calls is given here.

Legend:
[1] = tested on: MDA-MB-468; test: Cytotoxicity against human MDA-MB-468 cells after 72 hrs by MTT assay; type: functional, cell-based; conditions: MDA-MB-468, 72 h
Summary of the method: (§1)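 Cells kept in RPMI or DMEM with 10% FBS at 37 °C, 5% CO₂ and allowed to attach overnight; 72 h with increasing inhibitor concentrations; then 1 mg/mL MTT for 3 h, DMSO solubilisation, OD read at 540 nm. Testis lines had culture conditions adapted to them. Dose-response in triplicate, 9 concentrations between 0.02 and 100 μM, averaged.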

[2] = tested on: SK-ES1; test: Cytotoxicity against human SK-ES-1 cells after 72 hrs by resazurin/resorufin-based fluorescence assay; type: functional, cell-based; conditions: SK-ES1, 72 h
[3] = target: CDK6/cyclin D1 (Homo sapiens, UniProt Q00534); test: Inhibition of CDK6/Cyclin D1 (unknown origin)-mediated phosphorylation of peptide substrate incubated for 15 mins prior to substrate addition measured after 90 mins by P33-radiolabeled assay; type: protein-complex assay
CDK6/cyclin D1, sequence (P24385 whole entry): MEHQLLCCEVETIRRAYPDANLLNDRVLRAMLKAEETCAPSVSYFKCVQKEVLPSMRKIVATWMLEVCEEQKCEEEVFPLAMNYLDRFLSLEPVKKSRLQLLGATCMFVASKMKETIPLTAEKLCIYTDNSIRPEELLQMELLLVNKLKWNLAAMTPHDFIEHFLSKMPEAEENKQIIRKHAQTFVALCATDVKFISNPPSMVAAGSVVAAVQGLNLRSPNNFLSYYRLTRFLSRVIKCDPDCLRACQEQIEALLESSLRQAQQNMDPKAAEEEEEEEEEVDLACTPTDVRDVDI
CDK6/cyclin D1, sequence (Q00534 whole entry): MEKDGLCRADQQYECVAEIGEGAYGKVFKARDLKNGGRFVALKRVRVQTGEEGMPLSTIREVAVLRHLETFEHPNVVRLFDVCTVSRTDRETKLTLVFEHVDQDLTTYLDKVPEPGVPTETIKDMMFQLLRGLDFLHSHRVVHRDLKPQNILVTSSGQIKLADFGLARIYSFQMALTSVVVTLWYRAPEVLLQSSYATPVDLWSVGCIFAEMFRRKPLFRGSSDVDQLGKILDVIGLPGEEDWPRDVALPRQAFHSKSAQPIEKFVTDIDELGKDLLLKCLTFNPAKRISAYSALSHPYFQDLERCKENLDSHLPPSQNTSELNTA

[4] = target: Cyclin-dependent kinase 1/cyclin B1 (Homo sapiens) (UniProt P06493+P14635); test: Inhibition of human CDK1/Cyclin B at 0.1 uM incubated for 15 mins prior to substrate addition measured after 90 mins by P33-radiolabeled assay relative to control; type: protein-complex assay
Cyclin-dependent kinase 1/cyclin B1 (Homo sapiens), sequence (P06493 whole entry, looked up): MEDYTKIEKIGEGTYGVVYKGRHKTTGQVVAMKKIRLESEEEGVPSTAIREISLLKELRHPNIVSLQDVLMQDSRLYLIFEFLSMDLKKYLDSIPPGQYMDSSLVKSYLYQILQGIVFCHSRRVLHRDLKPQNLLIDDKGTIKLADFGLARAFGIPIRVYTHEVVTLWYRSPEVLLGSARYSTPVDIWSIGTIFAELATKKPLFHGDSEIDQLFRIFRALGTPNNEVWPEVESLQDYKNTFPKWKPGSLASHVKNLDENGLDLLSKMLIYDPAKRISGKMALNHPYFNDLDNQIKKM
Cyclin-dependent kinase 1/cyclin B1 (Homo sapiens), sequence (P14635 whole entry, looked up): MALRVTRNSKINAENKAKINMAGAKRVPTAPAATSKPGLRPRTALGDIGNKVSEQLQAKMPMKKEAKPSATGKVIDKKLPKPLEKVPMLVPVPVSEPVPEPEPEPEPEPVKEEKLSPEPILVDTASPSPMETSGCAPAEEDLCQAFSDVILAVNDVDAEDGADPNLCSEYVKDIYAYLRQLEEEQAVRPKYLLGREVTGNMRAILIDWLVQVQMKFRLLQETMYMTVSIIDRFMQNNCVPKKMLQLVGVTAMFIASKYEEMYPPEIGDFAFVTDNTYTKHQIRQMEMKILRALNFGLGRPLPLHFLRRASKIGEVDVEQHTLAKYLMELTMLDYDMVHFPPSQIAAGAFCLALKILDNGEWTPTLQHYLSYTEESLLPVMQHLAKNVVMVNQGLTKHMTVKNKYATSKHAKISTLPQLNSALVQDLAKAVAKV

[5] = target: Cyclin-dependent kinase 2 (Homo sapiens) (UniProt P24941); test: Inhibition of CDK2-mediated Rb phosphorylation at Ser 807/811 in human A673 cells at 0.25 uM after 24 hrs by immunoblotting analysis; type: cell-based
Summary of the method: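 Asynchronously growing A-673 cells at ~70% confluence were exposed for 24 h to increasing concentrations, then lysed. 50 μg protein per lane on 10% SDS-PAGE, transferred to nitrocellulose. Phospho-Rb Ser807/811 antibody, with β-actin as loading control, detected with fluorescent secondary antibodies on an infrared scanner.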

[6] = target: Cyclin-dependent kinase 2/cyclin E1 (Homo sapiens) (UniProt P24864+P24941); test: Inhibition of human CDK2/Cyclin E at 0.1 uM incubated for 15 mins prior to substrate addition measured after 90 mins by P33-radiolabeled assay relative to control; type: protein-complex assay
[7] = target: Dual specificity protein kinase CLK2 (Homo sapiens) (UniProt P49760); test: Inhibition of human CLK2 at 0.1 uM incubated for 15 mins prior to substrate addition measured after 90 mins by P33-radiolabeled assay relative to control
Dual specificity protein kinase CLK2 (Homo sapiens), sequence (P49760 whole entry, looked up): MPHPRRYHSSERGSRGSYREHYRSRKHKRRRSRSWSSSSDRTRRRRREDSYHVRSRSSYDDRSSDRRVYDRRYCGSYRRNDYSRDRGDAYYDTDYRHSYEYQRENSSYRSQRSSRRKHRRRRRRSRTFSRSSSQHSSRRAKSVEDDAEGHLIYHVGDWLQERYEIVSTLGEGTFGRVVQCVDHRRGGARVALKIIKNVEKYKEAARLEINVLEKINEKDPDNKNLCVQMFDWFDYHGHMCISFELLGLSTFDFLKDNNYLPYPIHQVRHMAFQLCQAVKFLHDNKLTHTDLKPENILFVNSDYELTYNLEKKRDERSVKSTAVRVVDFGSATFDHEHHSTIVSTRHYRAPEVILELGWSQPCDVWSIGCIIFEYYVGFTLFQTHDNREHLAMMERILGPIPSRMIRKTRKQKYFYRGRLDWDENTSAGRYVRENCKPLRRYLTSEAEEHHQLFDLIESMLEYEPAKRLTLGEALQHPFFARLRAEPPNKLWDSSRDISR

[8] = target: Dual specificity tyrosine-phosphorylation-regulated kinase 1A (Homo sapiens) (UniProt Q13627); test: Inhibition of human DYRK1A at 0.1 uM incubated for 15 mins prior to substrate addition measured after 90 mins by P33-radiolabeled assay relative to control
[9] = tested on: NCI-H929; test: Induction of apoptosis in human NCI-H929 cells assessed as increase in cleaved caspase-3 level at […] after 24 hrs by FACS flow cytometric analysis relative to control; type: functional
[10] = target: CDK2/Cyclin A2 (Homo sapiens, UniProt P24941); test: Inhibition of human CDK2/Cyclin A2 using PKTPKKAKKL as substrate by fluorescence assay; type: protein-complex assay
[11] = tested on: A673; test: Cytotoxicity against human A673 cells after 72 hrs by resazurin/resorufin-based fluorescence assay; type: functional, cell-based; conditions: A673, 72 h
[12] = tested on: SW872; test: Cytotoxicity against human SW872 cells after 72 hrs by resazurin/resorufin-based fluorescence assay; type: functional, cell-based; conditions: SW872, 72 h
[13] = tested on: MDA-MB-231; test: Cytotoxicity against human MDA-MB-231 cells after 72 hrs by resazurin/resorufin-based fluorescence assay; type: functional, cell-based; conditions: MDA-MB-231, 72 h
[14] = target: CDK9/cyclin T1 (Homo sapiens) (UniProt O60563+P50750); test: Inhibition of human CDK9/CyclinT1 at 0.1 uM incubated for 15 mins prior to substrate addition measured after 90 mins by P33-radiolabeled assay relative to control; type: protein-complex assay
Summary of the method: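 Kinome profiling (339-kinase panel) by a contract lab using a P33-radiolabel assay. Each kinase was tested at a single compound concentration of 0.1 μM, in duplicate, with ATP at 10 μM.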

[15] = target: Cyclin-dependent kinase 4/cyclin D1 (Homo sapiens, UniProt P11802); test: Inhibition of CDK4/Cyclin D1 (unknown origin)-mediated phosphorylation of peptide substrate incubated for 15 mins prior to substrate addition measured after 90 mins by P33-radiolabeled assay; type: protein-complex assay
Cyclin-dependent kinase 4/cyclin D1, sequence (P11802 whole entry): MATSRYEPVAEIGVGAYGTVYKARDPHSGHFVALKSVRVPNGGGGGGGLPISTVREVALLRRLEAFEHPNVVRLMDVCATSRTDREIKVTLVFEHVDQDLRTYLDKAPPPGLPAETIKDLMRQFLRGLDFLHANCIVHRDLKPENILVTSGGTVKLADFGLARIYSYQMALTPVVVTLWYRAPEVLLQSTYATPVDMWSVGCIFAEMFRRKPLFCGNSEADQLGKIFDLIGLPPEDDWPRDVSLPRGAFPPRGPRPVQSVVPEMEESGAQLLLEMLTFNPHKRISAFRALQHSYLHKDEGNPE
Cyclin-dependent kinase 4/cyclin D1, sequence (P24385 whole entry, further chain): as the sequence (P24385 whole entry) above

[16] = Cytotoxicity against human MDA-MB-436 cells after 72 hrs by resazurin/resorufin-based fluorescence assay; type: functional, cell-based; conditions: MDA-MB-436, 72 h
[17] = target: CDK1/Cyclin A (Homo sapiens, UniProt P06493); test: Inhibition of CDK1/Cyclin A (unknown origin)-mediated phosphorylation of peptide substrate incubated for 15 mins prior to substrate addition measured after 90 mins by P33-radiolabeled assay; type: protein-complex assay
CDK1/Cyclin A, sequence (P06493 whole entry): as the sequence (P06493 whole entry, looked up) above
CDK1/Cyclin A, sequence (P20248 whole entry, further chain): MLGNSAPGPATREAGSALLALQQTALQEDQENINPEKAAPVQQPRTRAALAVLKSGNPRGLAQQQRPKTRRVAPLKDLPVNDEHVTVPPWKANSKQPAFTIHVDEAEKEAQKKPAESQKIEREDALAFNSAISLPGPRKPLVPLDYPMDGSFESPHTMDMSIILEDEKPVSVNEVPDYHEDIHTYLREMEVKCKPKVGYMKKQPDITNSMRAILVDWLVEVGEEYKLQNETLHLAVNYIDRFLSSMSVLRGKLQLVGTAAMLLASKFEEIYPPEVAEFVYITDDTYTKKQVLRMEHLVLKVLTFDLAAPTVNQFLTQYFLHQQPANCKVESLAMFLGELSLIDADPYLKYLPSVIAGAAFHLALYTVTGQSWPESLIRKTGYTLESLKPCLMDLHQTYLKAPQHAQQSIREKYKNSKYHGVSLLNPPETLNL

[18] = target: Cyclin-dependent kinase 4/cyclin D1 (Homo sapiens) (UniProt P11802+P24385); test: Inhibition of human CDK4/Cyclin D1 at 0.1 uM incubated for 15 mins prior to substrate addition measured after 90 mins by P33-radiolabeled assay relative to control; type: protein-complex assay
[19] = tested on: HOS-TE85; test: Cytotoxicity against human MNNG-HOS cells after 72 hrs by resazurin/resorufin-based fluorescence assay; type: functional, cell-based; conditions: HOS-TE85, 72 h
[20] = tested on: T47D; test: Cytotoxicity against human T47D cells after 72 hrs by resazurin/resorufin-based fluorescence assay; type: functional, cell-based
[21] = target: T1, Glycogen synthase kinase-3 beta (Homo sapiens, UniProt P49841); test: Inhibition of GSK3beta (unknown origin)-mediated phosphorylation of peptide substrate incubated for 15 mins prior to substrate addition measured after 90 mins by P33-radiolabeled assay
Target sequence in this assay (P49841 whole entry): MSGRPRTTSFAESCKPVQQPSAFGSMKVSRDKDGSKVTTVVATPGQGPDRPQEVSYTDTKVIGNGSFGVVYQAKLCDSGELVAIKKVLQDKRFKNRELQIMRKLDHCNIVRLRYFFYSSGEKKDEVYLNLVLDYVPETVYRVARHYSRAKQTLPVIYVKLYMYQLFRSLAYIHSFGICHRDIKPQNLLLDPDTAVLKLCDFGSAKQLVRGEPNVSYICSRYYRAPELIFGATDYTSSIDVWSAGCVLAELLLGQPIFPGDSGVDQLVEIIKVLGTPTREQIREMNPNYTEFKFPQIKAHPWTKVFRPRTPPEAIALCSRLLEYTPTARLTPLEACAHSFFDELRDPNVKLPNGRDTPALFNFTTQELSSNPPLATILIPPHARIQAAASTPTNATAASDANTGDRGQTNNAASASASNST

[22] = tested on: SK-UT-1; test: Cytotoxicity against human SK-UT-1 cells after 72 hrs by resazurin/resorufin-based fluorescence assay; type: functional, cell-based; conditions: SK-UT-1, 72 h
[23] = target: Dual specificity protein kinase CLK1 (Homo sapiens) (UniProt P49759); test: Inhibition of human CLK1 at 0.1 uM incubated for 15 mins prior to substrate addition measured after 90 mins by P33-radiolabeled assay relative to control
Dual specificity protein kinase CLK1 (Homo sapiens), sequence (P49759 whole entry, looked up): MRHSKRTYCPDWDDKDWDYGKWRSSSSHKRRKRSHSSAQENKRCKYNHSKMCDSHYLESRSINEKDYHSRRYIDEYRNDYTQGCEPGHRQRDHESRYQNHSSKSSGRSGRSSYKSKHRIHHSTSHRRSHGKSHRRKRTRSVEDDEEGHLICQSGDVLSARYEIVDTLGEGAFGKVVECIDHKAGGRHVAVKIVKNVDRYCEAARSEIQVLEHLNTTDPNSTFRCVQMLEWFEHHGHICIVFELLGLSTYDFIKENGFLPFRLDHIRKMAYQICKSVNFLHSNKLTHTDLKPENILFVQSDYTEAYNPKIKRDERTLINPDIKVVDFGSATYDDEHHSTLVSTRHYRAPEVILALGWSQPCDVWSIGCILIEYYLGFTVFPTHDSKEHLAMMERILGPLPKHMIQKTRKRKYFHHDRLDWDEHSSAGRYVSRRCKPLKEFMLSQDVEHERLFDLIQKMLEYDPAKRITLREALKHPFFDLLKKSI

[24] = tested on: A673; test: Induction of apoptosis in human A673 cells assessed as caspase-3 activation at 0.05 uM to 5 uM after 24 hrs by luminescence assay relative to control; type: functional
Summary of the method: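 Caspase-3/7 activation measured with a Caspase-Glo 3/7 luminescent assay. Cells were plated as for the high-throughput viability assay and exposed for 24 h to serial dilutions. EC50 was obtained from the dose-response.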

[25] = Cytotoxicity against mouse GC-2 cells after 72 hrs by MTT assay; type: functional, cell-based; conditions: GC-2, 72 h; summary of the method: as §1
[26] = target: Glycogen synthase kinase-3 alpha (Homo sapiens) (UniProt P49840); test: Inhibition of human GSK3alpha at 0.1 uM incubated for 15 mins prior to substrate addition measured after 90 mins by P33-radiolabeled assay relative to control
Glycogen synthase kinase-3 alpha (Homo sapiens), sequence (P49840 2-483 limits assumed): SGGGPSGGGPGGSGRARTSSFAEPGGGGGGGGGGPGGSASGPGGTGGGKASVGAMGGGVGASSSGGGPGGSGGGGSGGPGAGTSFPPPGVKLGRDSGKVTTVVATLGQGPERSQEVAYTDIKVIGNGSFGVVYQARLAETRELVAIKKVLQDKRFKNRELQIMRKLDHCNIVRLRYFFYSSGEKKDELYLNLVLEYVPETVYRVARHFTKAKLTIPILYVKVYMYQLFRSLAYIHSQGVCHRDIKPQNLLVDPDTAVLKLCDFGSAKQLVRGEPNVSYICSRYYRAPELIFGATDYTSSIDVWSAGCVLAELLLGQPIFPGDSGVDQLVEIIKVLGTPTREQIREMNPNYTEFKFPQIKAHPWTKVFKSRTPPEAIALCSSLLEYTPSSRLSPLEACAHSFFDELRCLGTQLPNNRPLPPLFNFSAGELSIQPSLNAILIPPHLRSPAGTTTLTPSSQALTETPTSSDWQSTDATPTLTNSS

[27] = Cytotoxicity against mouse TM4 cells after 72 hrs by MTT assay; type: functional, cell-based; conditions: TM4, 72 h; summary of the method: as §1
[28] = Cytotoxicity against human NCI-H929 cells after 72 hrs by resazurin/resorufin-based fluorescence assay; type: functional, cell-based; conditions: NCI-H929, 72 h
[29] = tested on: U-266; test: Cytotoxicity against human U266 cells after 72 hrs by resazurin/resorufin-based fluorescence assay; type: functional, cell-based; conditions: U-266, 72 h
[30] = target: T1, Glycogen synthase kinase-3 beta; test: Inhibition of human GSK3beta at 0.1 uM incubated for 15 mins prior to substrate addition measured after 90 mins by P33-radiolabeled assay relative to control
Target sequence in this assay (P49841 whole entry, looked up): as the sequence (P49841 whole entry) above

Structure (SMILES): Nc1nc(Nc2ccc(S(N)(=O)=O)cc2)sc1C(=O)c1ccccc1[N+](=O)[O-]
- IC50 [1]: 300 nM
- IC50 [2]: 560 nM
- IC50 [3]: 6.6 nM
- inhibition [4]: 90%
- inhibition [5]: Active
- inhibition [6]: 90%
- inhibition [7]: 60%
- inhibition [8]: 50%
- Activity [9]: 26%
- IC50 [10]: 20 nM
- IC50 [11]: 270 nM
- IC50 [12]: 6900 nM
- IC50 [13]: 1500 nM
- inhibition [14]: 90%
- IC50 [15]: 4 nM
- IC50 [16]: 2000 nM
- IC50 [17]: 7.6 nM
- inhibition [18]: 80%
- IC50 [19]: 3000 nM
- IC50 [20]: 500 nM
- IC50 [21]: 107 nM
- IC50 [22]: 1400 nM
- inhibition [23]: 50%
- Activity [24]: 196%
- IC50 [25]: 9000 nM
- inhibition [26]: 75%
- IC50 [27]: 16000 nM
- IC50 [28]: 1600 nM
- IC50 [29]: 1800 nM
- inhibition [30]: 60%
